OX1R antag-1 = antagonists of human orexin 1 receptor (OX1R); Orexin/Hypocretin receptor type 1 (Homo sapiens), O43613; OX1R-expressing cells, FRET antagonist read-out; 330,000 compounds, 1.8% hits; inhibition, % at 6.6 µM; in the data active = inhibition mostly above about 38%, no sharp cut-off; inactive = mostly below about 40%;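 also: 0% = agonist challenge alone and 100% = reference antagonist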
GPR7 antagonist = GPR7 receptor antagonists, primary screen, cell-based, fluorescence, single concentration. inhibition, % at 4.4 µM. GPR7-expressing cells, fluorescence antagonist assay. 290,000 compounds, 1.1% hits. AID 1861, 2009; in the data active = inhibition above about 16%, passing the limit was not always enough;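 also: cells stimulated with the agonist NPW; 0% = agonist with vehicle and 100% = vehicle without agonist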
OX1R antag-2 = OX1R (HCRTR1) antagonists, primary screen, fluorescence, CHO/OX1R cells, Fluo-8 calcium, orexin A. Orexin/Hypocretin receptor type 1 (Homo sapiens), O43613. Fluo-8 calcium fluorescence. inhibition, % at 5 µM. 330,000 compounds, 0.43% hits. AID 434989, 2010;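 active = inhibition above its plate's threshold, mean inhibition of all tested compounds on the plate plus 3 SD, cut at about 37% in these data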;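 also: 0% = orexin A challenge wells and 100% = SB-334867-A antagonist wells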
CHO parental Ca = ATP-evoked calcium signal inhibitors, parental CHO, primary screen, counter-screen for OX1R antagonist project, cell-based, fluorescence, Fluo-8 calcium dye. parental CHO-K1, ATP-induced calcium, Fluo-8 fluorescence. inhibition, % at 5.6 µM. 330,000 compounds, 0.63% hits. AID 463079, 2010;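 active = inhibition above that plate's mean sample inhibition plus 3 SD, cut at about 26% in these data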;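 also: 0% = ATP-challenged DMSO wells and 100% = DMSO wells without ATP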
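Material: Parental CHO cells | Reagent: ATP | Compound dosing: Single nominal dose of 5.6 µM per compound | Detection: Intracellular calcium via Fluo-8 no-wash fluorescent dye | Read-out: % inhibition of ATP-induced calcium mobilization | Benchmarks: Low control ATP plus DMSO, high control DMSO only | Replicates: Singlicate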
TAAR1 agonist = human TAAR1 agonists, primary screen, Fluo-8 calcium fluorescence, CHO RD-HGA16 cells. vehicle wells 0%, saturating PEA agonist 100%. activation, % at 3 µM. 360,000 compounds, 0.99% hits. AID 624467, 2012;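 active = activation above the mean activation of all test compounds in the run plus 3 SD, cut at about 38% in these data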
Target sequence (Q96RJ0 whole entry, looked up): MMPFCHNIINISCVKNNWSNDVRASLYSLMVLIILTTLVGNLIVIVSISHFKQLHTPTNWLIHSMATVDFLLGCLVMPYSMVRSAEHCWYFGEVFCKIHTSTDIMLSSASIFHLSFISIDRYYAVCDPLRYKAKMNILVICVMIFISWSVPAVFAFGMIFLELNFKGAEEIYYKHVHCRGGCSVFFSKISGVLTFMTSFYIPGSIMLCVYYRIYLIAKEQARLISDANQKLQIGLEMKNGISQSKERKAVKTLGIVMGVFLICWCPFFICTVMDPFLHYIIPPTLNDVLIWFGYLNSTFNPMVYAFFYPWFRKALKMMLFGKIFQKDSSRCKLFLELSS
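test system = CHO RD-HGA16 cells carrying human TAAR1 plus Gα16 | schedule = 17-24 h seeding, 75 min 37 °C dye, 30 min RT | compound dosing = 3 µM single concentration | control set = DMSO and PEA EC100 | replicates = n 1 | signal = Fluo-8 fluorescence, 5 s baseline then 140 s kinetic read | measure = percent activation vs PEA EC100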
TAAR1 antagonist = human TAAR1 antagonists, primary screen, Fluo-8 calcium fluorescence, CHO RD-HGA16 cells | Trace amine-associated receptor 1 (Homo sapiens), Q96RJ0 | antagonist | inhibition, % at 3 µM | 360,000 compounds, 1.5% hits | AID 624466, 2012;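 active = inhibition above a per-plate cutoff, the mean inhibition of test compounds on that plate plus 3 SD, cut at about 49% in these data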;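 also: 0% = DMSO plus EC80 beta-PEA response and 100% = DMSO alone without agonist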
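System: CHO RD-HGA16 cells bearing hTAAR1. Reagent: EC80 β-phenethylamine stimulus. Schedule: seeding 17-24 h prior, 75-min 37 °C, 30-min RT dye loading. Signal: Fluo-8 intracellular calcium dye fluorescence, real-time kinetic reads. Read-out: % inhibition from peak post-agonist over basal fluorescence ratio. Benchmarks: vehicle wells and EC80 agonist wells. Replicates: n of 1.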
Numbers without * were called inactive; . = not tested or not shown. The list is not random: actives were taken first. Their share in the collection is about 4.6%.

SMILES	OX1R antag-1	GPR7 antagonist	OX1R antag-2	CHO parental Ca	TAAR1 agonist	TAAR1 antagonist
O=C(CSc1nccc(=O)[nH]1)Nc1cccc2ccccc12	12	-20	-2	0	-4	-12
CC(=O)n1cc([C@H]2C=C(C(=O)N3CCN(Cc4ccc5c(c4)OCO5)CC3)O[C@@H](OCc3ccc(CO)cc3)C2)c2ccccc21	32	-8	1	-11	16	67*
COc1cccc2c3c(c(C)nc12)CCN3c1ccccc1	64*	1	-11	8	8	-20
Cc1ccc(C(C)C)c(OCCN)c1	0	0	-1	-6	38*	-2
CCC1=C(NCc2ccccc2)COC1=O	.	.	.	.	2	-9
Cc1cc(=O)c2c([nH]1)c(C)cc1[nH]c(C)c(C)c12	9	.	-4	-5	1	-2
O=C(NNC(=O)c1cc(-c2ccco2)nc2ccccc12)c1ccccc1	20	-21	3	-17	10	50*
CCCCC(=O)Nc1cc(OC)c(NC(=S)Nc2ccc(OC)cc2)cc1OC	.	.	.	.	3	18
O=C(Nc1cccc(C(F)(F)F)c1)c1cc(-c2ccc(F)cc2)on1	10	-18	-19	58*	8	8
COc1ccc(-c2cc(C(=O)OCC(=O)N3CCOCC3)c3ccccc3n2)cc1	55*	.	27	-21	7	-4
COC(=O)C1CCN(C(=O)COC(=O)CSc2ccc(C(N)=O)cc2[N+](=O)[O-])CC1	37*	.	-7	-1	1	-12
Cc1cc(=O)oc(C)c1C(=O)Nc1ccccc1F	7	0	-5	-8	0	8
O=C(CSc1ncc(-c2ccc(F)cc2)n1Cc1ccco1)Nc1ccc2c(c1)OCO2	43	29*	29	38*	21	34
COc1ccc(NC(=O)c2cc(-c3ccccc3OC)on2)cc1	45*	10	-1	-18	7	18
CCN1/C(=C\C(=S)Nc2ccccc2)Sc2ccccc21	10	10	-27	-9	0	2
O=C(Nc1ccccc1)OCCNC(=O)c1cccc(Br)c1	7	7	-13	6	6	-2
O=C(NCCNC(=O)Nc1ccc(Cl)cc1)Nc1ccc(Cl)cc1	.	.	.	.	4	5
COc1ccc(CNC(=O)C(C)N(Cc2ccccc2OC)C(=O)c2snc(C(N)=O)c2N)cc1 (centres undefined)	21	-4	-24	-14	15	51*
O=C(O)c1cccc(NS(=O)(=O)c2cccc(C(=O)Nc3ccccc3[N+](=O)[O-])c2)c1	10	-9	0	4	-1	12
CN(C)S(=O)(=O)c1cccc(NC(=O)CSc2ncnc3ccccc23)c1	24	-5	2	29*	6	16
CCOc1ccc(N(C)S(=O)(=O)c2cc(-c3cc(C)no3)ccc2OC)cc1	12	-6	-19	-12	1	15
O=C(/C=C/c1ccccc1)NC(=S)NNC(=O)c1ccco1	23	-10	4	9	43*	24
O=C(OCc1ccccc1)N1CCC2CC1c1ccc(N3CCN(Cc4ccccc4)CC3)cc12 (centres undefined)	.	.	.	.	1	-26
CCOc1cc(C(=O)N/N=C/c2ccoc2)cc(OCC)c1OCC	.	3	.	.	-1	-1
O=C(COC(=O)Cn1cnc2ccccc2c1=O)Nc1ccccc1Sc1ccc(Cl)cc1	2	-9	-32	-25	1	26
COc1cccc(N(C(=O)c2snc(C(N)=O)c2N)C(C(=O)NCc2ccccc2)c2ccc(O)cc2)c1 (centres undefined)	2	-2	-1	-2	9	54*
O=C(O)CCc1ccc(S(=O)(=O)NCCc2ccccc2)cc1	4	-3	-11	1	37*	24

Bioassay records from PubChem BioAssay.
